The results in this text go back to ChEMBL document CHEMBL1150050, “Antimutagenic agents from natural products” (J Nat Prod, 1992).

Activity calls are given as the source filed them. No cut-off for these calls is given here.

The subject of data set [1] is Salmonella typhimurium. The data set can be described thus: Toxicity in Salmonella Typhimurium TA98 at 75 to 300 ug/plate after 48 to 72 hrs in presence of liver S-9 fraction. The class given is organism-based. The settings on record: salmonella enterica subsp. enterica serovar typhimurium. An outline of the steps: (§1)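 Toxicity plates were set up with bacteria, Ames S-9 preparation and test substance, with histidine in place of 2-aminoanthracene. They were mixed with top agar and incubated 48–72 h.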

The subject of data set [2] is Salmonella typhimurium. Put plainly: Toxicity in Salmonella Typhimurium TA100 at 75 to 300 ug/plate after 48 to 72 hrs in presence of liver S-9 fraction. The class given is organism-based. The settings on record: salmonella enterica subsp. enterica serovar typhimurium. In short, it runs like this: as §1
Data set [3] has as its system Salmonella typhimurium. The data set can be described thus: Antimutagenic activity in Salmonella Typhimurium TA98 assessed as inhibition of 2-aminoanthracene-induced mutation at 75 ug/plate after 48 to 72 hrs by Ames assay in presence of liver S-9 fraction. The class given is functional, organism-based. The conditions noted are these: Salmonella enterica subsp. enterica serovar Typhimurium. In short, it runs like this:
(§2)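 Bacteria were combined with Ames S-9 metabolic activation preparation, test substance in DMSO and 2-aminoanthracene at 2.5 μg/plate, mixed with top agar and incubated 48–72 h. Mutagenicity inhibition was assessed relative to 2-aminoanthracene.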
(In general: The Ames test uses bacterial strains that need an amino acid and regain growth without it when mutated back.)

The subject of data set [4] is Salmonella typhimurium. Put plainly: Antimutagenic activity in Salmonella Typhimurium TA98 assessed as inhibition of 2-aminoanthracene-induced mutation at 150 ug/plate after 48 to 72 hrs by Ames assay in presence of liver S-9 fraction. It is filed as functional, organism-based. The settings on record: Salmonella enterica subsp. enterica serovar Typhimurium. An outline of the steps: as §2

The subject of data set [5] is Salmonella typhimurium. The data set can be described thus: Antimutagenic activity in Salmonella Typhimurium TA100 assessed as inhibition of ethyl methanesulfonate-induced mutation at 300 ug/plate after 48 to 72 hrs by Ames assay in presence of liver S-9 fraction. It is filed as functional, organism-based. The conditions noted are these: Salmonella enterica subsp. enterica serovar Typhimurium.

In data set [6] the test system is Salmonella typhimurium. Put plainly: Antimutagenic activity in Salmonella Typhimurium TA100 assessed as inhibition of ethyl methanesulfonate-induced mutation at 32 to 300 ug/plate after 48 to 72 hrs by Ames assay in presence of liver S-9 fraction. It is filed as functional, Salmonella enterica subsp. enterica serovar Typhimurium. Also on record: scale not given: the % may be the effect or the level left.

In data set [7] the test system is Salmonella typhimurium. Put plainly: Toxicity in Salmonella Typhimurium TA98 at 75 to 600 ug/plate after 48 to 72 hrs in presence of liver S-9 fraction. The settings on record: salmonella enterica subsp. enterica serovar typhimurium. The class given is organism-based. In short, it runs like this: as §1
In data set [8] the test system is Salmonella typhimurium. Put plainly: Toxicity in Salmonella Typhimurium TA100 at 75 to 600 ug/plate after 48 to 72 hrs in presence of liver S-9 fraction. The class given is organism-based. The settings on record: salmonella enterica subsp. enterica serovar typhimurium. An outline of the steps: as §1

Consider `CC1(C)[C@@H](Br)CC[C@]2(C)Oc3cc(Br)c(O)cc3C[C@@H]12`, for which the figures for the Activity entry in data set [1], in data set [2] and in data set [6] were “Non-toxic”, “Non-toxic” and 80%, respectively. For the same molecule, the outcome in data set [3], in data set [4] and in data set [5] was Active.
On to `CC1(C)[C@@H](Br)CC[C@@]2(C)Oc3cc(Br)c(O)cc3C[C@@H]12` [CYMOBARBATOL], for which the Activity entry in data set [1] is “Non-toxic”; in data set [2], “Non-toxic”; in data set [6], 80%. Also, the outcome in data set [3], in data set [4] and in data set [5] was Active.
`CC(C)=CCC/C(C)=C/Cc1cc(O)c(Br)cc1O` [CYMOPOL]: the Activity entry in data set [7] and in data set [8] was “Toxic” in each case.
